Measured values: ChEMBL document CHEMBL4622964, “Designing Dihydrofolate Reductase Inhibitors as X-ray Radiosensitizers to Reverse Radioresistance of Cervical Cancer” (ACS Med Chem Lett, 2020)

Assays:
[1] = test system: HeLa; assay: Antiproliferative activity against human HeLa cells assessed as reduction in cell viability incubated for 12 hrs by MTT assay; format: functional, cell-based
Outline: (§1)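 MTT viability assay in HeLa cancer cells, with the test agent alone (0 Gy) or combined with 4 Gy X-rays. IC50 values are in μM. Sensitivity enhancement ratio = IC50(0 Gy)/IC50(4 Gy).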

[2] = test system: HeLa; assay: Antiproliferative activity against human HeLa cells assessed as reduction in cell viability preincubated for 12 hrs followed by 4 Gy irradiation and measured after 60 hrs by MTT assay; format: functional, cell-based; details: light or radiation study; outline: as §1
[3] = Cytotoxicity against human Ect1 cells assessed as reduction in cell viability by MTT assay; format: cell-based
Outline: (§2)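 MTT viability assay in Ect1/E6E7 normal ectocervical epithelial cells, with the test agent alone (0 Gy) or combined with 4 Gy X-rays. IC50 values are in μM.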

[4] = biological target: T1, Dihydrofolate reductase (Homo sapiens, UniProt P00374); assay: Inhibition of recombinant human DHFR using dihydrofolate as substrate in presence of NADPH
T1 sequence (P00374 whole entry): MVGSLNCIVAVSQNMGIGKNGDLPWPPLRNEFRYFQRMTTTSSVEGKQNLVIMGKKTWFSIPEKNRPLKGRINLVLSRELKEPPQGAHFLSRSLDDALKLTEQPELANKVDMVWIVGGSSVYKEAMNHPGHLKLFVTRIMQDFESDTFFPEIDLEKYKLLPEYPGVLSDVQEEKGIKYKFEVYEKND

[5] = Cytotoxicity against human Ect1 cells assessed as reduction in cell viability in presence of 4 Gy irradiation by MTT assay; format: cell-based; details: light or radiation study; outline: as §2
[6] = test system: HeLa; assay: Ratio of IC50 for antiproliferative activity against human HeLa cells assessed as reduction in cell viability incubated for 12 hrs to IC50 for antiproliferative activity against human HeLa cells assessed as reduction in cell viability preincubated for 12 hrs followed by 4 Gy irradiation and measured after 60 hrs by MTT assay; format: functional; outline: as §1
[7] = Ratio of IC50 for cytotoxicity against human Ect1 cells assessed as reduction in cell viability by MTT assay to cytotoxicity against human Ect1 cells assessed as reduction in cell viability in presence of 4 Gy irradiation by MTT assay; format: cell-based; details: read-out: Ratio IC50
Outline: (§3)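 MTT viability assay on Ect1/E6E7 normal ectocervical cells and HeLa cells, with 0 or 4 Gy X-rays. SER = IC50(0 Gy)/IC50(4 Gy) in the same line; safe index SI4 = IC50 Ect1/E6E7 + 4 Gy divided by IC50 HeLa + 4 Gy.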

[8] = Safety index, ratio of IC50 for cytotoxicity against human Ect1 cells assessed as reduction in cell viability to IC50 for antiproliferative activity against human HeLa cells assessed as reduction in cell viability incubated for 12 hrs by MTT assay; format: toxicity, cell-based; details: Ect1 cells versus HeLa cells, read-out: Ratio IC50
Outline: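 Safe index SI0 from MTT assay without irradiation: IC50 in Ect1/E6E7 normal ectocervical cells divided by IC50 in HeLa cells.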

[9] = Safety index, ratio of IC50 for cytotoxicity against human Ect1/E6E7 cells assessed as reduction in cell viability in presence of 4 Gy irradiation by MTT assay to antiproliferative activity against human HeLa cells assessed as reduction in cell viability preincubated for 12 hrs followed by 4 Gy irradiation and measured after 60 hrs by MTT assay; format: toxicity, cell-based; details: Ect1/E6E7 cells versus HeLa cells, read-out: Ratio IC50; outline: as §3

| Compound | IC50 [1] [µM] | IC50 [2] [µM] | IC50 [3] [µM] | IC50 [4] [µM] | IC50 [5] [µM] | Ratio IC50 [6] | selectivity ratio [7] | selectivity ratio at 12 h [8] | selectivity ratio at 60 h [9] |
| --- | --- | --- | --- | --- | --- | --- | --- | --- | --- |
| Nc1nc(N)c2nc3c4ccccc4c4ccccc4c3nc2n1 | > 80 | > 80 | > 80 | > 50 | > 80 | – | – | – | – |
| Nc1nc(N)c2nc(-c3ccccc3)c(-c3ccccc3)nc2n1 | 32.6 | 14.8 | 59.3 | – | 38.1 | – | – | – | – |
| CN(Cc1cnc2nc(N)nc(N)c2n1)c1ccc(C(=O)N[C@@H](CCC(=O)O)C(=O)O)cc1 [METHOTREXATE] | 1.5 | 0.82 | 2.9 | – | 1.8 | – | – | – | – |
| Nc1nc(N)c2nc(-c3cccs3)c(-c3cccs3)nc2n1 | 4.6 | 2.3 | 10.9 | 1.43 | 5.3 | 2 | 2.1 | 2.5 | 2.3 |
| Nc1nc(N)c2nc(-c3ccco3)c(-c3ccco3)nc2n1 | 24.5 | 14.6 | 40.1 | 10.4 | 19.8 | 1.7 | 2 | 1.6 | 1.4 |
| Nc1nc(N)c2nc3c4cccnc4c4ncccc4c3nc2n1 | 9.8 | 6.3 | 20 | 5.8 | 13.9 | 1.6 | 1.4 | 2 | 2.2 |
